This passage reports inhibition results from PubChem BioAssay AID1325 (NMMLSC, 2008).

The campaign covered roughly 190,000 compounds. About 200 (0.11%) were called active. Many of the other results were omitted from the sample, so actives are more common in it than they were. Values without a mark were called inactive.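 How the source made its calls: active means inhibition above 80%; inactive means the rest.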

In the experiment the target is Broad substrate specificity ATP-binding cassette transporter ABCG2 (Homo sapiens) (UniProt Q9UNQ0). Kind of experiment: blockers of JC-1 export by ABCG2 – multiplex with ABCB1, IgMXP3 cells, flow cytometry, primary screen (AID 1325).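 Further: 0% = DMSO and 100% = nicardipine control wells.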 The note with it: JC-1 efflux, at 6.6 µM, active compounds read high. In a few lines: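 Read-out basis: Efflux inhibition in percent versus controls | Test system: ABCG2 IgMXP3 and barcoded ABCB1 CCRF-Adr cell mix | Quantity: 3 million cells/mL in well | Schedule: 10 min at 25 °C | Control set: Nicardipine as high control, DMSO as low control | Reagent: JC-1 as fluorescent efflux pump substrate | Signal: Flow cytometry of retained JC-1 fluorescence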
Sequence of Broad substrate specificity ATP-binding cassette transporter ABCG2 (Homo sapiens) (Q9UNQ0 whole entry, looked up): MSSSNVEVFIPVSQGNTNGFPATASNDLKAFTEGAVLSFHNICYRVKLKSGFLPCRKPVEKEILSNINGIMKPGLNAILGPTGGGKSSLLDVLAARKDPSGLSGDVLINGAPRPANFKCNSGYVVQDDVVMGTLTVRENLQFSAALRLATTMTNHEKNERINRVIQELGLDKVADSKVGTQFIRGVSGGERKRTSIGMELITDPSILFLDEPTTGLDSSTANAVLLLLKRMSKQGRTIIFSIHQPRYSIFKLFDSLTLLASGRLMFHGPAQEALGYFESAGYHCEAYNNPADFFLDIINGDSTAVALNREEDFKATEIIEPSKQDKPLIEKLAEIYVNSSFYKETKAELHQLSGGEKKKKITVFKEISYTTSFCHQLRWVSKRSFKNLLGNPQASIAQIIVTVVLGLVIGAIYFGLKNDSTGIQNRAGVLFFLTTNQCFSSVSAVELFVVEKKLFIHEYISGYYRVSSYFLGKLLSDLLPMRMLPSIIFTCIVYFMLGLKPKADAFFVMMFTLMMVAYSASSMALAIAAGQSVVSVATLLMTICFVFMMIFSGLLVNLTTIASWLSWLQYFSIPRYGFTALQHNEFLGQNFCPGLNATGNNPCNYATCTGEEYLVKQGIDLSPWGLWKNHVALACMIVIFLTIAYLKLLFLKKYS
For orientation: In flow cytometry, cells or beads pass a laser one at a time.
A word on the inhibition: it is the drop in the measured response relative to a control, in per cent. Regarding `COc1ccc(CC(=O)NCc2nnc(SCC(=O)Nc3nccs3)n2C)cc1`, the inhibition was 0.7%. With `CCc1ccc(Oc2nc([N+](=O)[O-])nn2C)cc1`, the inhibition is 1.08%. Take `CN(C)c1ccc(C=C2C(=O)OC3(CCCC3)OC2=O)cc1`: the inhibition is 0.11%. As for `Cn1nc(C(F)(F)F)c2cc(C(=O)N3CCOCC3)sc21`, the inhibition is 0.03%. In the case of `O=C1NC(c2ccc(-c3ccccc3[N+](=O)[O-])o2)C(C(=O)c2ccc(Cl)cc2)C(O)(C(F)(F)F)N1` (configuration not stated), the inhibition is 14.6%. `Cc1c(Cl)cnc(NC(=O)COC(=O)c2ccc(S(=O)(=O)NCc3ccco3)cc2)c1Cl`: the inhibition is -0.23%. For `O=C(NC1CCN(Cc2ccccc2)CC1)c1cc(Br)c(Br)[nH]1`, the inhibition was 4.52%. For the compound `CCOC(=O)CNc1nc2ccccc2n2c(C)nnc12`, the inhibition is 4.58%. Turning to `O=C(CCCOc1ccc(Cl)cc1Cl)NNC(=O)C1CCC1`, the inhibition is 8.42%. As for `Cc1ncc([N+](=O)[O-])n1CCOC(=O)c1ccc(Br)cc1`, the figure is 9.29%; as for `O=C(Oc1cccc(N2C(=O)C3C4c5ccccc5C(c5ccccc54)C3C2=O)c1)c1ccco1` (configuration not stated), 0.99%.

Regarding `O=C(N/N=C/c1cc([N+](=O)[O-])ccc1O)/C(=C\c1cccs1)NC(=O)c1ccccc1`, the inhibition was -3.14%. Regarding `Cc1ccc(NC(=O)C(=O)NCc2ccc(/C=N/NC(=O)c3c(C)nc4cc(C)ccn34)o2)cc1`, the inhibition was 24.5%.

Take `CC(CNc1ccc([N+](=O)[O-])c2cccnc12)Nc1c([N+](=O)[O-])cc(C(F)(F)F)cc1[N+](=O)[O-]` (configuration not stated): the inhibition was 23.1%. As to `CCOC(=O)c1sc(=NC(=O)/C=C/c2cccs2)n(C)c1C`, the inhibition is 2.28%.

With `C/C(=N\Nc1ncc(Cl)cc1Cl)c1ccc(S(=O)(=O)NCc2ccco2)cc1`, the inhibition is 81.6% (active). For `CC(C)CCN1C(=O)c2ccc(C(=O)Nc3cccc(S(N)(=O)=O)c3)cc2C1=O`, the inhibition was -4.62%. In the case of `C#CCOCCOCCOCCNc1nc(N2CCN(C(=O)[C@H](Cc3ccc(O)cc3)n3cc(C(N)CC(C)C)nn3)CC2)nc(N2CCN(C(=O)[C@H](CCC(=O)O)n3cc(C(N)[C@H](C)CC)nn3)CC2)n1` (some centres not stated), the inhibition is -1.91%. As for `COC(=O)Cc1csc(/N=C/c2c(O)n(-c3cccc(C(F)(F)F)c3)c(=O)c3ccccc23)n1`, the inhibition is -1.85%.

Take `O=C(c1cncc(Br)c1)N1CCN(c2ccc([N+](=O)[O-])cc2)CC1`: the inhibition is 34.2%.

On to `Cc1ccc(O)c(NC(=S)NC(=O)COc2ccc(Br)cc2)c1`, for which the inhibition is 3.88%.

Regarding `Cc1ccc(N2C(=O)SC(N(CC(=O)O)c3ccc(C)cc3)C2=O)cc1` (configuration not stated), the inhibition was 1.16%.

Take `CCN1CCN(C(=O)CCN2C(=O)c3ccccc3C2=O)CC1`: the inhibition is 12.2%. In the case of `Brc1ccc(-c2csc(N/N=C/c3cccnc3)n2)cc1`, the inhibition was -0.01%. As for `CN(/C(=N/S(=O)(=O)c1cccs1)c1ccccc1)c1ccc(O)cc1`, the figure is 0.46%; as for `CCc1nnc(NC(=O)Cc2cccs2)s1`, -0.23%; as for `CCN(C(=O)CSc1nnc2ccccn12)C1CCS(=O)(=O)C1` (configuration not stated), 6.4%.

Regarding `CC(C)n1c(-c2ccncc2)n[nH]c1=S`, the inhibition is 0.69%. On to `CC(CNC(=O)c1ccc(N)cc1)NC(=O)c1ccc(N)cc1` (configuration not stated), for which the inhibition was -4.01%. With `CCOC(=O)c1sc(/N=C/C2=C(O)CC(C)(C)CC2=O)c(C(=O)OCC)c1C`, the inhibition was 3.82%. `CC(C)NC(=S)NN=C1CCCCCCCCCCC1`: the inhibition is 5.8%.

With `Clc1ccc(-c2ncc3ccccn23)c(Cl)c1`, the inhibition is -0.33%. Consider `COc1ccc(-c2cn(-c3ccc(OC)cc3)c(=S)[nH]2)cc1`, for which the inhibition was 6.92%. Consider `O=C(NCCCN1CCOCC1)c1ccc([N+](=O)[O-])cc1[N+](=O)[O-]`, for which the inhibition is 1.56%. As for `CCC1CCCCN1C(=S)Nc1ccc(SC(F)F)cc1` (configuration not stated), the figure is 0%; as for `O=C(NCc1ccccn1)c1cc(Br)ccc1Cl`, 2.2%; as for `Cc1nc(N)c(Br)c(C)c1Br`, 2.8%. Regarding `C/C(=C/C(=O)N1CCN(C)CC1)C(=O)O`, the inhibition was 4.35%. Turning to `COc1ccc(Cl)cc1NC(=O)CNc1ccccc1F`, the inhibition is 28.9%.

On to `COc1ccc(OCCNS(=O)(=O)Cc2ccccc2)cc1`, for which the inhibition was 2.18%.

Turning to `Cc1ccc2c(c1)C(O)(CC(=O)c1cccc(-n3cccc3)c1)C(=O)N2` (configuration not stated), the inhibition was 16.3%. The same measure for `Cc1cc(OC(=O)c2ccccc2Cl)ccc1N1C(=O)CCC1=O`: 21.3%. As for `CCOC(=O)c1ccc(NC(=S)Nc2cc(C)cc(C)n2)cc1`, the figure is 11.7%; as for `Cc1c(C(=O)NCCCc2ccccc2)cccc1[N+](=O)[O-]`, 5.18%. As to `COCCNC(=O)CCCn1c(=O)c2ccccc2n(Cc2cccc([N+](=O)[O-])c2)c1=O`, the inhibition was 3.38%. As for `CC(=O)NC1C(Oc2ccc(C=O)cc2)OC(COC(C)=O)C(OC(C)=O)C1OC(C)=O` (configuration not stated), the figure is 0.63%. As for `CCCCc1ccc(S(N)(=O)=O)cc1`, the inhibition is 3.23%. For `COc1ccccc1NC(=O)/C=C/C(=O)O`, the inhibition is 3.21%. Regarding `COc1ccccc1NC(=S)N1CCC(NC(=O)C23CC4CC(CC(C4)C2)C3)CC1`, the inhibition is -0.01%. As for `NNc1nc2c(Cl)cccc2s1`, the inhibition was -11.1%.

For the compound `NC(=O)CCC(NS(=O)(=O)c1ccc(Cl)cc1)C(=O)NCc1ccccc1Cl` (configuration not stated), the inhibition was 4.92%. The same measure for `CCC(C(=O)OCC(=O)Nc1ccccc1-c1ccccc1)c1ccccc1` (configuration not stated): 3.04%; for `c1ccc(-n2nnnc2-c2cccnc2)cc1`: 1.93%.

Take `C=CCNC(=O)CC12CC3CC(C1)CC(CC(=O)NCC=C)(C3)C2`: the inhibition is 0.78%. Take `CCN(C(=O)COC(=O)/C=C/c1nc2ccccc2s1)C1CCS(=O)(=O)C1` (configuration not stated): the inhibition is 1.28%. In the case of `O=C(NC1CC1)C1CCCN(C(=O)NC2CCCCC2)C1` (configuration not stated), the inhibition is 6.29%. For `CN(C)c1nnnn1-c1ccc(Cl)cc1`, the inhibition was 1.39%. On to `COc1ccc(C(=O)Nc2ccc(-n3nncc3C(C)(C)C)cc2)cc1`, for which the inhibition was 1.71%. `O=C(NCc1ccccc1Cl)C1CCC(CNc2c(N3CCCCC3)c(=O)c2=O)CC1` (configuration not stated): the inhibition was 0%. Turning to `C=CCNC(=O)/C=C/c1ccc(C(C)C)cc1`, the inhibition is 3.56%. Consider `O=S(=O)(Nc1ncccn1)c1ccc(NS(=O)(=O)c2cccc(Cl)c2Cl)cc1`, for which the inhibition is 0.94%.

Turning to `CCc1nnc(NC(=O)CSc2nc(SC)ns2)s1`, the inhibition is 1.21%. As to `C/C(=N/O)c1ccc(N2C(=O)C3C4C=CC(C3C2=O)C2C3C(=O)N(c5ccc(/C(C)=N/O)cc5)C(=O)C3C42)cc1` (configuration not stated), the inhibition is -1.72%. The same measure for `COc1cccc(NC(=O)c2ccc(Cn3cc([N+](=O)[O-])cn3)o2)c1`: 89.2% (active); for `Cc1ccc(S(=O)(=O)NCCc2nnc3ccc(SCc4cccnc4)nn23)cc1`: 0.68%.

Turning to `CCSc1sc(CC)cc1C=O`, the inhibition was 3.95%. As for `COc1ccccc1NC(=O)c1c(Br)cnn1C`, the figure is 9.25%. For the compound `Cn1c(CCC(=O)OCC(=O)NCc2ccccc2Cl)nc(=O)c2ccccc21`, the inhibition is 1.08%. Consider `CC(CCn1cccn1)NC(=O)CCc1nnc(CCc2ccccc2)o1` (configuration not stated), for which the inhibition was -0.02%. Take `COc1ccc(-c2[nH]ncc2CN(Cc2nccn2C)C(C)C)cc1F`: the inhibition is 3.43%.

As for `O=C(Nc1ccc(C(=O)O)cc1)/C(=C/c1ccc([N+](=O)[O-])cc1)NC(=O)c1ccccc1`, the inhibition was 2.36%.

With `Cc1c(Cc2ccccc2)c(=O)oc2cc(OCC(N)=O)ccc12`, the inhibition was 0.67%.

As to `CN(C)C(=O)c1cccn(Cc2cccc(C(F)(F)F)c2)c1=O`, the inhibition is -0.69%.

Consider `Cc1cc(C(=O)COC(=O)c2cccs2)c(C)n1-c1c(C)n(C)n(-c2ccccc2)c1=O`, for which the inhibition was 1.17%. For the compound `COc1ccc(C)cc1NC(=O)C(Sc1ccccc1)c1ccccc1` (configuration not stated), the inhibition was 91.6% (active).

Take `CCN(C(=O)Cc1nc(N)n[nH]1)C1(C(=O)Nc2ccccc2)CCCCC1`: the inhibition was 2.7%. With `CC(CO)NCC12CC3CC(CC(C3)C1)C2` (configuration not stated), the inhibition is -2.66%. `COc1cccc(OC)c1C(=O)Nc1ccc(Cc2ccncc2)cc1`: the inhibition is 1.46%. The same measure for `Cc1nc2nc[nH]n2c(=O)c1C/C=C/c1ccccc1`: 0.18%. In the case of `COc1ccc(CN2CCCC(C(=O)c3ccc(Cl)cc3)C2)cc1Cn1cncn1` (configuration not stated), the inhibition is 2.66%.

`Cc1ccccc1N/C(SCc1ccc(Cl)cc1)=C(/C#N)C(N)=O`: the inhibition is 9.99%. Regarding `CCc1nnc(NC(=O)c2cccc(S(=O)(=O)N(C)c3ccc(OC)cc3)c2)s1`, the inhibition is 3.19%.

For the compound `CN(C)c1ccc(/C=N/Nc2cc(N3CCOCC3)nc(N3CCOCC3)n2)cc1`, the inhibition is 5.63%. Consider `CC(=O)N1CCc2cc(Br)cc(S(=O)(=O)CCC(=O)Nc3c(C)n(C)n(-c4ccccc4)c3=O)c21`, for which the inhibition is -0.95%. For the compound `CCCCn1c(=O)c(CCC(=O)OCC(=O)Nc2ccc(C)c(Cl)c2)nc2ccccc21`, the inhibition was 2.45%.

On to `C[N+]1(CC(O)COc2ccccc2)CCN(C(=O)c2ccc([N+](=O)[O-])cc2)CC1` (configuration not stated), for which the inhibition is 4.9%.

Regarding `O=C1OCC2=C1C(c1ccccc1)CC(=O)N2c1cccc(F)c1` (configuration not stated), the inhibition was 10.8%. Regarding `CCOCC(=O)Nc1sc2c(c1C(=O)OCC)CCCC2`, the inhibition was 104% (active). As to `O=C(N/C(=C\c1ccc(F)cc1)C(=O)N1CCCCCC1)c1ccccc1`, the inhibition was 0.94%. As for `Cc1ccc(NC(=O)NC(=O)CSc2nnc(-c3ccc(OC(F)F)cc3)n2N)c(C)c1`, the inhibition was 4.7%.

Regarding `Cc1ccc(SCCC(=O)NC(C(C)C)C(C)C)cc1`, the inhibition was 29.5%. For the compound `Cc1ccc(OCC(=O)NNC(=S)NCc2ccccc2)cc1`, the inhibition is -1.33%.
